Among the data in ChEMBL document CHEMBL1806465, “Synthesis and biological evaluation of 4-nitro-substituted 1,3-diaryltriazenes as a novel class of potent antitumor agents” (Eur J Med Chem, 2011) are IC50, selectivity ratio and Activity values, retold here.

pIC50: −log10 of the molar value. Calls of active or inactive are those of the source. The rule behind the calls is not given here.

As a reminder, the pIC50 is −log10 of the IC50, conventionally taken in molar units. A higher pIC50 goes with a small IC50.

Series [1] in a line: Cytotoxicity against cisplatin-resistant human CA3ST cells after 72 hrs by MTT assay. Type of series: functional, cell-based. The method, boiled down:
(§1)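 MTT assay: 3000 cells/well seeded, compound added next day, each concentration in quadruplicate, 72 h at 37 °C; medium replaced with 20 µg MTT/well for 4 h, formazan dissolved in DMSO, OD 545 nm. […] Fibroblasts: normal skin fibroblasts from donor, DMEM/10% FBS, used at 32 and 36 population doublings.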
A general note: Tetrazolium dyes change colour on reduction, which living cells bring about.

Series [2] is described as follows: Therapeutic index, ratio IC50 for human RT112 cells to IC50 for normal human fibroblasts. The series is classed as cell-based, RT-112. The following applies: RT112 cells versus normal human fibroblasts, read-out: Ratio IC50. The method in brief:
(§2)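 IC50 values came from an MTT assay. Cells were seeded at 3000 per well and dosed the next day, with each concentration in quadruplicate. After 72 h at 37 °C, MTT (20 µg/well) was added for 4 h; formazan was dissolved in DMSO and read at 545 nm. Each experiment was done three times. Normal skin fibroblasts were used at 32 and 36 population doublings. T.I. = tumor-cell IC50 / fibroblast IC50.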

In series [3] the test system is HeLa. Kind of series: Induction of Grp78 expression in human HeLa cells at 7 uM after 16 to 48 hrs by Western blot analysis. The series is classed as functional, cell-based. The method, boiled down: (§3)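 Logarithmically growing HeLa cells were exposed to varying concentrations for 48 h, or to 7 µM for varying times. Cell extracts were run on 10% SDS gels and transferred to nitrocellulose. Membranes were blocked in 5% milk and probed with anti-Grp78 (1:1000, overnight, 4 °C), then an HRP secondary (1:5000, 2 h, RT). Detection was by ECL, with ERK2 reprobing as the loading control.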
(In general: Immunoblotting shows a protein as a band on a membrane.)

The test system of series [4] is HeLa. The series can be described thus: Cell cycle arrest in human HeLa cells assessed as accumulation at subG1 phase at 21 uM after 24 hrs by propidium iodide staining -based flow cytometry (reference value: 9.4 %). Type of series: functional. The method in brief: (§4)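 HeLa seeded at 100 000 cells/well, treated next day with 0.78, 7 or 21 µM for 24, 48 or 72 h. Adherent plus floating cells collected, PBS-washed, fixed overnight in 70% ethanol at −20 °C, RNase A 30 µg/ml 1 h RT, propidium iodide 16.7 µg/ml 30 min dark; DNA content by flow cytometry, phase percentages including subG1 reported.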
(In general: A flow cytometer gives signals particle by particle.)

Series [5] relates to HeLa. Kind of series: Induction of CHOP expression in human HeLa cells at 7 uM after 16 to 48 hrs by Western blot analysis. The series is classed as functional, cell-based. The method in brief: (§5)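 Log-phase HeLa exposed to a concentration series for 48 h, or to 7 µM over a time course. Extracts resolved on 10% SDS gels, blotted to nitrocellulose, blocked 5% milk; anti-CHOP 1:1000 in 5% BSA overnight at 4 °C, HRP secondary 1:5000 2 h RT, ECL detection; ERK2 reprobe as loading control.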

Series [6] is described as follows: Therapeutic index, ratio IC50 for human MIAPaCa2 cells to IC50 for normal human fibroblasts. The following applies: MIAPaCa2 cells versus normal human fibroblasts, read-out: Ratio IC50. Type of series: cell-based, MIA PaCa-2. The method, boiled down: as §2
For series [7], the system named is HeLa. The series can be described thus: Cell cycle arrest in human HeLa cells assessed as accumulation at S phase at 0.78 uM after 48 hrs by propidium iodide staining -based flow cytometry (reference value: 26.3 %). The series is classed as functional. The method in brief: as §4
For series [8], the system named is HeLa. The series can be described thus: Cell cycle arrest in human HeLa cells assessed as accumulation at subG1 phase at 21 uM after 48 hrs by propidium iodide staining -based flow cytometry (reference value: 8.5 %). Type of series: functional. The method in brief:
as §4

In series [9] the test system is HeLa. The series can be described thus: Induction of Grp78 expression in human HeLa cells at 7 uM up to 8 hrs by Western blot analysis. Type of series: functional, cell-based. The method in brief: as §3
The test system of series [10] is HeLa. Kind of series: Cell cycle arrest in human HeLa cells assessed as accumulation at G2/M phase at 7 uM after 48 hrs by propidium iodide staining -based flow cytometry (reference value: 9.9 %). The series is classed as functional. The method in brief: as §4
Series [11] concerns SW480. Kind of series: Cytotoxicity against human SW480 cells after 72 hrs by MTT assay. The series is classed as functional, cell-based. The following applies: SW480, 72 h. The method in brief: as §1
Series [12] deals with HeLa. The series can be described thus: Cell cycle arrest in human HeLa cells assessed as accumulation at subG1 phase at 7 uM after 24 hrs by propidium iodide staining -based flow cytometry (reference value: 9.4 %). Type of series: functional. The method in brief:
as §4

Series [13] relates to HeLa. The series can be described thus: Induction of CHOP expression in human HeLa cells at 7 uM up to 8 hrs by Western blot analysis. The series is classed as functional, cell-based. The method, boiled down:
as §5

Series [14] relates to MIA PaCa-2. The series can be described thus: Cytotoxicity against human MIAPaCa2 cells after 72 hrs by MTT assay. The series is classed as functional, cell-based. The note with it: MIA PaCa-2, 72 h. The method in brief: as §1

Take `CC(=O)N(/N=N/c1ccc([N+](=O)[O-])cc1Cl)c1ccc([N+](=O)[O-])cc1Cl`: the negative-log IC50 (pIC50) is 6.20 in [1], 6.28 in [11] and 6.28 in series [14]. The selectivity ratio was found to be 0.514 in series [2] and 0.037 in series [6]. Moreover, the result in series [3] and in [5] was Active. Moreover, the Activity in [4] was 16.4%; in series [7] it was 18.5%; in series [8] it was 46.5%; in series [10] it was 9.6%; in [12] it was 13.2%. For the same compound, the outcome in [9] and in series [13] was inactive.
